Assay results collected from several papers.
Protocols differ between the studies behind these lines.
TAF1L BD2: Transcription initiation factor TFIID subunit 1-like, BD2 (TAF1L, Homo sapiens, UniProt Q8IZX4)
SIRT3: NAD-dependent protein deacetylase sirtuin-3, mitochondrial (SIRT3, Homo sapiens, UniProt Q9NTG7)
PTGS1: Prostaglandin G/H synthase 1 (PTGS1, Ovis aries, UniProt P05979)
MAP3K9: Mitogen-activated protein kinase kinase kinase 9 (MAP3K9, Homo sapiens, UniProt P80192)

NS(=O)(=O)c1ccc(Nc2nc(-c3ccc(F)cc3)c3ccccc3n2)cc1 — remaining binding (TAF1L BD2; binding; competition with immobilised ligand; 1 µM): 77%
CCCCCC1CC(=O)c2ccccc2O1 (centres unmarked) — inhibition (SIRT3; enzyme activity; inhibitor; fluorescence; 200 µM): 0.8%
CCCCCCNC(=O)c1ccccc1SC(C)=O — kinact (PTGS1; enzyme activity; inhibitor): 0.00035 s⁻¹
Cc1cc2c(cc1N1C(=O)c3cccc4c(Cl)ccc(c34)C1=O)n(C)c(=O)n2C — ΔTm (Transcription initiation factor TFIID subunit 1-like, BD1 (TAF1L, Homo sapiens, UniProt Q8IZX4); thermal stability; DSF; 10 µM): -0.2 °C
CCCCC#CCNC(=O)c1ccccc1SC(C)=O — kinact (PTGS1; enzyme activity; inhibitor; mass spectrometry): 0.0367 s⁻¹
Oc1ccc(-c2nc(-c3ccncc3)c(-c3ccc(F)cc3)[nH]2)cc1 — ΔTm (Transcription initiation factor TFIID subunit 1, BD2 (TAF1, Homo sapiens, UniProt P21675); thermal stability; DSF; 10 µM): -0.06 °C
CCOCCOCCOCCNC(=S)NCCCC[C@H](NS(C)(=O)=O)C(=O)N[C@@H](C)C(=O)N[C@@H](CCCNC(=N)N)C(N)=O — inhibition (SIRT3; enzyme activity; inhibitor; 100 µM): 16%
Cc1nn(CC(F)(F)F)cc1Nc1ncc(C2CC2)c(NCCc2c[nH]cn2)n1 — remaining activity (MAP3K9; enzyme activity; inhibitor; radiometric; 1 µM): 72%
C[S+]([O-])c1ccc(-c2nc(-c3ccncc3)c(-c3ccc(F)cc3)[nH]2)cc1 (centres unmarked) — ΔTm (Transcription initiation factor TFIID subunit 1, BD1 (TAF1, Homo sapiens, UniProt P21675); thermal stability; DSF; 10 µM): -0.19 °C
Cc1ccc(C(=O)Nc2ccc(CN3CCN(C)CC3)c(C(F)(F)F)c2)cc1C#Cc1cnc2cccnn12 — remaining activity (Mitogen-activated protein kinase kinase kinase 6 (MAP3K6, Homo sapiens, UniProt O95382); enzyme activity; inhibitor; 23.5 nM): 79%
COc1cc(Cl)c(C(=O)N[C@@H](CN[C@H]2CC[C@@H](N)CC2)Cc2ccc(C#N)cc2)cc1-c1ccc(CN[C@H](C)c2ccc(C)cc2)o1 — remaining activity (Transcription initiation factor TFIID subunit 1-like (TAF1L, Homo sapiens, UniProt Q8IZX4); enzyme activity; inhibitor; 1 µM): 96%
CCCOc1ccc(OC)c(F)c1C(=O)c1ccc(C(=O)N[C@@H]2CNC[C@H]2NC(=O)c2ccc3[nH]ncc3c2)cc1 — remaining activity (Serine/threonine-protein kinase MRCK alpha (CDC42BPA, Homo sapiens, UniProt Q5VT25); enzyme activity; inhibitor; 10 µM): -3%
NS(=O)(=O)c1ccc(CNc2ccnc(Nc3cccc(CN4CCOCC4)c3)n2)cc1 — remaining activity (Serine/threonine-protein kinase MARK1 (MARK1, Homo sapiens, UniProt Q9P0L2); enzyme activity; inhibitor; radiometric; 1 µM): 102%
CCCCCC1CC(=O)c2cccc(Br)c2O1 (centres unmarked) — inhibition (SIRT3; enzyme activity; inhibitor; fluorescence; 200 µM): 6.7%
Oc1cccc(Nc2nc(-c3ccc(F)cc3F)cs2)c1 — inhibition (Type-2 angiotensin II receptor (AGTR2, Homo sapiens, UniProt P50052); cell-free assay; 10 µM): -5.6%
CN(C)C1CCN(CC#Cc2nn(C3CCCC3)c3nc(NCc4ccccc4)ncc23)C1 (centres unmarked) — inhibition (Ephrin type-A receptor 3 (EPHA3, Homo sapiens, UniProt P29320); enzyme activity; inhibitor; FRET; 0.1 µM): -6%
COc1cc(NC(C)=O)c(Cl)cc1C(=O)Nc1nccs1 — inhibition (D(1A) dopamine receptor (DRD1, Homo sapiens, UniProt P21728); cell-free assay; 10 µM): -7.2%
Cc1nn(CC(F)(F)F)cc1Nc1ncc(Br)c(NCCCNC(=O)C2CCC2)n1 — remaining activity (MAP3K9; enzyme activity; inhibitor; radiometric; 1 µM): 21%
Cc1cnc(Nc2ccc(OCCN3CCCC3)cc2)nc1Nc1cccc(S(=O)(=O)NC(C)(C)C)c1 — ΔTm (TAF1L BD2; thermal stability; DSF; 10 µM): 0.91 °C
C#CCNC(=O)c1ccccc1SC(C)=O — kinact (PTGS1; enzyme activity; inhibitor): 0.000417 s⁻¹
